How the values were obtained:
Conditions in all cases: Cricetulus griseus
V79 [1] = assay: Cytotoxicity activity against V79 cells; type: functional, cell-based
Procedure, shortened: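 V79 cells kept in D-MEM with 10% Fetal Clone I serum at 37 °C, 5% CO2, then seeded in 96-well plates and allowed to adhere overnight. Exposed 2 days to compound (0–3000 µM, pH 7–7.5, in complete medium). Viability read by MTS (2 h, 490 nm), expressed as percent of untreated control. IC50 taken by regression of viability vs concentration.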

V79 [2] = assay: Glutathione peroxidase activity in V79 cells at 100 uM expressed as fold induction of GPx activity to control value; type: cell-based
Procedure, shortened: (§1)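 V79 cells (5.0×10^5 per flask) adhered overnight, then exposed 48 h to compound in complete medium (pH 7–7.5), followed by 24 h in fresh medium. Cells were sonicated in Tris-HCl (50 mM, pH 7.5, EDTA, 2-mercaptoethanol) and centrifuged. Supernatant GPx was read as NADPH loss at 340 nm over 3 min with tert-butyl hydroperoxide, normalised to Bradford protein (N = 9), and given as fold over untreated control.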

V79 [3] = assay: Glutathione peroxidase activity in V79 cells at 20 uM expressed as fold induction of GPx activity to control value; type: cell-based; procedure, shortened: as §1

Structure (SMILES): CC1N[C@@H](C(=O)O)C[Se]1 (some centres undefined)
- IC50 (V79 [1]): 160 µM
- Fold induction (V79 [2]): 1.3

Structure (SMILES): C[Se]CC[C@H](N)C(=O)O [SELENOMETHIONINE]
- IC50 (V79 [1]): 267 µM
- Fold induction (V79 [2]): 1.8

Structure (SMILES): O=[Se](O)O [SODIUM SELENITE]
- IC50 (V79 [1]): 17 µM

Structure (SMILES): C[Se]C[C@H](N)C(=O)O [METHYLSELENOCYSTEINE]
- IC50 (V79 [1]): 472 µM
- Fold induction (V79 [2]): 1.5

Structure (SMILES): N#C[Se]Cc1ccc(C[Se]C#N)cc1
- Fold induction (V79 [3]): 1.5
- IC50 (V79 [1]): 12 µM

Structure (SMILES): CC1N[C@H](C(=O)O)C[Se]1 (some centres undefined)
- IC50 (V79 [1]): 79 µM
- Fold induction (V79 [2]): 2.1

Structure (SMILES): O=[Se](=O)(O)O [SODIUM SELENATE]
- IC50 (V79 [1]): 292 µM
- Fold induction (V79 [2]): 1.9

Structure (SMILES): O=C1N[C@@H](C(=O)O)C[Se]1
- IC50 (V79 [1]): > 3000 µM
- Fold induction (V79 [2]): 1.4

Structure (SMILES): O=C(O)[C@@H]1C[Se]CN1
- IC50 (V79 [1]): 317 µM
- Fold induction (V79 [2]): 5.9

Structure (SMILES): O=C1N[C@H](C(=O)O)C[Se]1
- IC50 (V79 [1]): 451 µM
- Fold induction (V79 [2]): 4.6
